This is an account of results in ChEMBL document CHEMBL2169816, “Noncyclam tetraamines inhibit CXC chemokine receptor type 4 and target glioma-initiating cells” (J Med Chem, 2012).

Active and inactive are the calls of the source. The calls are words filed in the database; no cut-off is given here. A value given as a limit tells only on which side of the number the result lay.

For series [1], the system named is Mus musculus. The experiment in a line: Toxicity in Hsd:ICR(CD-1) mouse assessed as mortality at 2 mg/kg, iv after 1 min. The class given is organism-based. On the set-up: dose 2 mg/kg, route intravenous. The note with it: in vivo. The essentials:
(§1)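 Single iv tail-vein injection in physiological saline (0.9% NaCl) to Hsd:ICR (CD-1) mice; groups of 4 (2 male, 2 female) at doses of 1, 2, 3, 3.5 and 4 mg/kg. Viability/mortality and clinical signs checked during first 30 min and at ~1, 2, 3, 5 h on day 1, then through days 2–15; 14-day observation; body weights recorded; necropsy of all animals.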

Series [2] is described as follows: Cytotoxicity against human GBM1 assessed as cell viability after 7 days by trypan blue staining method in presence of CXCL12 relative to control. The note with it: GBM1 cells, read-out: Activity. The essentials: (§2)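 Dissociated neurospheres (acutase, 3 min) were counted and equal numbers seeded in triplicate per condition. Cells were treated or not with CXCR4 inhibitors (1 μM), with or without CXCL12. After 7 days cells were counted and viability expressed relative to untreated control.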

The nature of series [3]: (§3) Toxicity in iv dosed Hsd:ICR(CD-1) mouse measured up to 14 days. Format: organism-based. The note with it: Hsd:ICR(CD-1), in vivo. The essentials: as §1
In series [4] the test system is Mus musculus. Described as §3. The class given is organism-based. The settings on record: in vivo, 336 h. In outline: as §1
Series [5] addresses T1, C-X-C chemokine receptor type 4 (Homo sapiens, UniProt P61073). The settings on record: GBM2, 0.1 uM.
Series [6] in a line: Cytotoxicity against human GBM1 assessed as cell viability after 7 days by trypan blue staining method relative to control. The settings on record: GBM1 cells, read-out: Activity. The essentials: as §2
For another series, the target named is hERG (KCNH2) (Homo sapiens, UniProt Q12809). The series can be described thus: Inhibition of human ERG expressed in CHOK1 cells at 10 uM after 5 mins by whole-cell patch clamp assay. The class given is cell-based. The settings on record: CHO-K1 cells expressing human ERG. In outline:
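hERG-expressing CHO-K1 cells were tested by automated whole-cell patch-clamp, measuring inhibition of tail current. Compound was applied cumulatively at 0.1, 1 and 10 μM, 5 min each at room temperature. E-4031 served as reference.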
(In general: The patch-clamp technique gives a direct electrical read-out from membranes.)

The target of series [7] is T1, C-X-C chemokine receptor type 4. The experiment in a line: Antagonist activity at human recombinant CXCR4 expressed in CHO cells assessed as inhibition of SDF1a-induced electrical impedance by dielectric spectroscopic analysis. The class given is functional, cell-based. The essentials: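 CHO cells expressing recombinant human CXCR4. Antagonist mode: SDF-1a stimulant at 1 nM. Cellular impedance was read by cellular dielectric spectroscopy after incubation at 28 °C. Reference antagonist MIP-II was included. IC50 and KB were derived from concentration–response curves.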

Series [8] has the same target. The note with it: GBM2, 0.1 uM. The source holds these as a separate data set.
Series [9] deals with Human immunodeficiency virus 1. The series can be described thus: Antiviral activity against HIV1 infected in MT4 cells expressing CXCR4 assessed as inhibition of virus-induced cytopathic effect after 5 days. The class given is functional, organism-based. In outline: (§4)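 MT-4 cells, infected or not with HIV-1, exposed to a range of compound concentrations and left to proliferate for 5 days. Viable cells were counted by MTT colorimetric read-out. EC50 comes from protection against virus-induced cytopathic effect and CC50 from viability of uninfected cells.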

A short description of series [10]: (§5) Cytotoxicity against human MT4 cells expressing CXCR4 after 5 days by MTT assay. The class given is cell-based. The note with it: MT4 cells expressing CXCR4. The essentials: as §4
Background: Formazan colour is commonly taken as a measure of viable cells.

Series [11] concerns the target T1, C-X-C chemokine receptor type 4. The note with it: GBM2, 1 uM.
The test system of series [12] is CD44null. The experiment in a line: Effect on human GBM2 cell differentiation assessed as increase in CD44null cells after 7 days by flow cytometric analysis. Format: functional, cell-based. In outline: (§6)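 Patient-derived GBM neurospheres were treated with 1 μM inhibitor for 7 days, then dissociated and blocked 15 min with 10 μg/mL human IgG. Staining was FITC anti-CD44 or IgG2b isotype, 20 min on ice in the dark, then PBS wash and propidium iodide to exclude dying cells. Flow cytometry gave CD44 null fraction and CD44 low/CD44 null ratio.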
(In general: In flow cytometry, cells or beads pass a laser one at a time.)

Series [13] relates to CD44null. The series can be described thus: Effect on human GBM1 cell differentiation assessed as increase in CD44null cells after 7 days by flow cytometric analysis. Format: functional, cell-based. In outline: as §6
The target in series [14] is T1, C-X-C chemokine receptor type 4. The settings on record: GBM2, 1 uM. The source holds these as a separate data set.
Series [15] has the same target. The settings on record: GBM2, 1 uM. The source holds these as a separate data set.
The next series deals with MT4. The description is as §5. The class given is cell-based. The note with it: mt4, 120 h, 120 h. In outline:
as §4

Series [16] deals with Mus musculus. The experiment in a line: Toxicity in Hsd:ICR(CD-1) mouse assessed as mortality at 2.5 mg/kg, iv after 1 min. The class given is organism-based. On the set-up: dose 2.5 mg/kg, route intravenous. The settings on record: in vivo.
Series [17] addresses Voltage-gated inwardly rectifying potassium channel KCNH2 (Homo sapiens, UniProt Q12809). The experiment in a line: Inhibition of human ERG expressed in CHOK1 cells after 5 mins by whole-cell patch clamp assay. The class given is cell-based, CHO-K1.
Series [18] deals with GBM1. The experiment in a line: Effect on human GBM1 cell differentiation xenografted in NOD-SCID mouse assessed as decrease in tumor number incubated for 7 days prior to xenografting measured after 40 days by MRI scanning analysis relative to control. The class given is functional, cell-based. In outline: (§7)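 GBM1 neurospheres were pretreated in culture for 7 days, then dissociated, counted and checked for viability by trypan blue. 100.000 live cells were stereotactically injected into the right corpus striatum of 9-week-old NOD-SCID mice. At 40 days, contrast MRI (gadolinium-DTPA 0.25 mmol/kg ip) covered the whole brain and tumor volume was quantified.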

Series [19] relates to GBM1. The experiment in a line: Effect on human GBM1 cell differentiation xenografted in NOD-SCID mouse assessed as decrease in tumor size incubated for 7 days prior to xenografting measured after 40 days by MRI scanning analysis relative to control. Format: functional, cell-based. The essentials:
as §7

Series [20] addresses T1, C-X-C chemokine receptor type 4. The note with it: GBM2, 1 uM. This is another data set of the same source.
For series [21] the target is unchanged. The settings on record: GBM2, 1 uM. The source holds these as a separate data set.
The subject of series [22] is Mus musculus. The series can be described thus: Toxicity in Hsd:ICR(CD-1) mouse assessed as mortality at 3 mg/kg, iv after 1 min. Format: organism-based. On the set-up: dose 3 mg/kg, route intravenous. The note with it: in vivo. The essentials:
as §1

For series [23], the target named is T1, C-X-C chemokine receptor type 4. The note with it: GBM2, 0.1 uM. This is another data set of the same source.
For series [24] the target is unchanged. The note with it: GBM2, 1 uM. This is another data set of the same source.
Where [25] appears, read: Human immunodeficiency virus 1, MT4, 120 h.

T1 sequence (P61073 whole entry): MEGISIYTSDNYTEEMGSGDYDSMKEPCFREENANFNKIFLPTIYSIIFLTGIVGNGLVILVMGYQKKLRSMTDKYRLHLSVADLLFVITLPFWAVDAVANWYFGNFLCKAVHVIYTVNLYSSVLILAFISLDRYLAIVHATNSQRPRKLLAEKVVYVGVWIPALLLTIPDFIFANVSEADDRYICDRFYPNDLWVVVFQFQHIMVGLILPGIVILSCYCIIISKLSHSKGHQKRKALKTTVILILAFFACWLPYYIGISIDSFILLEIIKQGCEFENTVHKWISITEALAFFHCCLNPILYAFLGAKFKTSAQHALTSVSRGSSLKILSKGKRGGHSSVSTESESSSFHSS
Voltage-gated inwardly rectifying potassium channel KCNH2, sequence (Q12809 whole entry): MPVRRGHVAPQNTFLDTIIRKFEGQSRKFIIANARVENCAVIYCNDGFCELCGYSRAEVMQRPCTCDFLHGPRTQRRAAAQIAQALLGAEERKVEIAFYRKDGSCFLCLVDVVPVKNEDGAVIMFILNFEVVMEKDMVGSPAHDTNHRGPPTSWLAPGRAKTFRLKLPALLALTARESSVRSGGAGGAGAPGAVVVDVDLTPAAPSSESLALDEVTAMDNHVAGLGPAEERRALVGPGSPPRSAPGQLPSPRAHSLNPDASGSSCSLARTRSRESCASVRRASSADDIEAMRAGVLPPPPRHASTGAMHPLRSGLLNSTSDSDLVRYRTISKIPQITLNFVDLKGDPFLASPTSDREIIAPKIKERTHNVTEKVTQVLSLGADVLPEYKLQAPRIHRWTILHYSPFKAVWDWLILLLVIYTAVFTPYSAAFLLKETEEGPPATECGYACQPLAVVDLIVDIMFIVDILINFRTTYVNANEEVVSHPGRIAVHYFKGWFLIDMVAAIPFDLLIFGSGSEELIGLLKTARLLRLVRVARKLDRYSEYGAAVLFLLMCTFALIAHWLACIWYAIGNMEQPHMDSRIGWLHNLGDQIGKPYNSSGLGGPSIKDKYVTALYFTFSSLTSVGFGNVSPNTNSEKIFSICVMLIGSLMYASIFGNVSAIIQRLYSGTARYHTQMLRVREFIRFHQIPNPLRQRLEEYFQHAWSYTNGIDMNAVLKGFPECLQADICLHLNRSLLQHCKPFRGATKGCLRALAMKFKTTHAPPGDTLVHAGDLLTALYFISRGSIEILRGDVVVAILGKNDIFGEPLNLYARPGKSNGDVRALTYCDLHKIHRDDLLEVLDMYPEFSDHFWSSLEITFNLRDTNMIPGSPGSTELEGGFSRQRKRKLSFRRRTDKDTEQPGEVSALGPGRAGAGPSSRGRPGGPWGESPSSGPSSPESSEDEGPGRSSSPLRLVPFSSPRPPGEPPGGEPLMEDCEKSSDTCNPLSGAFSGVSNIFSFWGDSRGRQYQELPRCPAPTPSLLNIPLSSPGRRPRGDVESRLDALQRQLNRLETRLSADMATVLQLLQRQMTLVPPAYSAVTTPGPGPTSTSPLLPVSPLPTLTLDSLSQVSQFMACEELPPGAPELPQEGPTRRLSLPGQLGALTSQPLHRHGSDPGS
hERG (KCNH2), sequence (Q12809 whole entry): as above

For orientation: inhibition means the drop in the measured response relative to a control, in per cent. Usually IC50 stands for the point on the concentration scale where inhibition reaches its midpoint. The term EC50 denotes the concentration giving half of the maximal effect. By CC50 is commonly meant the concentration that lowers cell viability or growth by half. In the case of `C[C@H]1CCCCN1CCCNCc1ccc(CNCCCN2CCCC[C@@H]2C)cc1.Cl`, the Activity entry in the series on Mus musculus [1] is on record as “Toxic”. Further, the viability at 168 h in series [2] and in series [6] was above 80% each time. In series [3], this compound gave an MTD at 336 h of 1.5 mg/kg. Also, the MLC in the series on Mus musculus [4] was 2 mg/kg. Moreover, the inhibition result in series [5], in series [8], in [14] and in series [15] was “inactive” in each case. Moreover, on hERG (KCNH2), the inhibition at 5 min, 10 µM was below 25%. Besides, in [7], the IC50 stood at 1100 nM. The EC50 in series [9] (setting [25]) worked out at 137 nM. In series [10], this compound displayed a CC50 at 120 h above 44000 nM. In addition, the inhibition result in [11] was “Active”. Besides, the result in the series with CD44null [12] and in the series on CD44null [13] was Active.
Consider `CC1CCCCN1CCCNCc1ccc(CNCCCN2CCCCC2C)cc1` (mixture of isomers; 11) [listing 1 of 2 here], for which, in [9] (mt4), the EC50 worked out at 130 nM. Moreover, the CC50 in the series with MT4 (read-out: CC50) was above 44000 nM.
`C[C@@H]1CCCCN1CCCNCc1ccc(CNCCCN2CCCC[C@H]2C)cc1.Cl`: the viability at 168 h in [2] and in [6] was above 80% in each case. In addition, the IC50 is 350 nM in series [7] and above 100000 nM in series [17]. Besides, the Activity entry with Mus musculus [16] is on record as “Toxic”. Besides, in series [9] (setting [25]), the EC50 amounted to 125 nM. The CC50 at 120 h in [10] is above 44000 nM.
`CC1CCCCN1CCCNCc1ccc(CNCCCN2CCCCC2C)cc1` (mixture of isomers; 1): the EC50 in [9] (mt4) amounted to 19 nM. In addition, the CC50 in the series with MT4 was above 25 µg/mL.
In the case of `CC1CCCCN1CCCNCc1ccc(CNCCCN2CCCCC2C)cc1` (mixture of isomers; 11) [listing 2 of 2 here], the outcome in the series on CD44null [12], in the series with GBM1 [18], in the series on GBM1 [19] and with CD44null [13] was Active.
As to `C[C@@H]1CCCCN1CCCNCc1ccc(CNCCCN2CCCC[C@@H]2C)cc1.Cl` (mixture of isomers), the viability at 168 h in series [2] and in [6] was above 80% each time. This compound also came in with an MTD at 336 h in series [3] of 2.5 mg/kg. For the same compound, in the series on Mus musculus [4], the MLC turned out to be 3 mg/kg. In addition, the inhibition entry in series [20], in series [5], in [8] and in [23] was “inactive” each time. Also, the IC50 in series [7] was 790 nM; in series [17], above 100000 nM. For the same compound, the inhibition entry in [21], in series [14], in series [15] and in series [24] was “Active” throughout. Moreover, the EC50 in series [9] (setting [25]) is 139 nM. Also, in the series with Mus musculus [22], the Activity entry is listed as “Toxic”. Besides, the CC50 at 120 h in series [10] is 26000 nM. Moreover, the outcome in the series on CD44null [12] and with CD44null [13] was Active.
Regarding `C[C@@H]1CCCCN1CCCNCc1ccc(CNCCCN2CCCC[C@H]2C)cc1` [listing 1 of 2 here], the inhibition result in series [5], in [8], in [14] and in [15] was “inactive” each time. For the same compound, the result in the series on CD44null [12] and with CD44null [13] was Active.
Turning to `C[C@@H]1CCCCN1CCCNCc1ccc(CNCCCN2CCCC[C@H]2C)cc1` [listing 2 of 2 here], in series [3], the MTD at 336 h amounted to 2 mg/kg. In the series on Mus musculus [4], this compound showed an MLC of 2.5 mg/kg.
